Experimental data pooled from the literature.
Lines come from different studies, so protocols differ. ≈ marks a conversion by molar mass, not a printed value.

SMILES | target or system | assay | system | setting | measurement | value
CC(C)(C)c1cc(NC(=O)Nc2ccc(-c3cn4c(n3)sc3cc(OCCN5CCOCC5)ccc34)cc2)no1 | 22Rv1 | cell growth or viability | – | 72 h | GI50 | > 10 µM
Cc1ccc2[nH]nc(-c3nnc(Nc4ccc(Br)cc4)s3)c2c1 | Serratia marcescens | microbial growth | ATCC8100 | – | MIC | 257 µg/mL (≈ 664 µM)
O=C(Nc1ccc(Cl)cc1)Nc1ccc(-c2cn(Cc3ccc(Br)cc3)nn2)cc1 | NCI-H1299 | cell growth or viability, CCK-8 | – | 50 µM, 72 h | viability | 89.9%
COc1ccc(NC(=O)Nc2ccc(-c3cn(Cc4ccc(C)cc4)nn3)cc2)cc1 | NCI-H1299 | cell growth or viability, CCK-8 | – | 50 µM, 72 h | viability | 104%
Cc1ccc2[nH]nc(-c3nnc(Nc4ccc(Cl)cc4)s3)c2c1 | Serratia marcescens | microbial growth | ATCC8100 | – | MIC | 65.8 µg/mL (≈ 192 µM)
O=C(NCc1cn(Cc2ccc(Cl)cc2)nn1)Nc1ccccc1Br | NCI-H1299 | cell growth or viability, CCK-8 | – | 50 µM, 72 h | viability | 90.7%
COc1ccc(NC(=O)Nc2ccc(-c3cn(Cc4cccc(Cl)c4)nn3)cc2)cc1 | NCI-H1299 | cell growth or viability, CCK-8 | – | 50 µM, 72 h | viability | 93.7%
Nc1nn2c(-c3ccco3)cc(-c3ccc(OCc4ccccc4)cc3)nc2c1N=Nc1ccc(F)cc1 | Enterobacter cloacae | microbial killing | ATCC23355 | – | MBC | 62.5 µg/mL (≈ 124 µM)
COc1ccc(NC(=O)Nc2cccc(-c3cn(Cc4ccc(C)cc4)nn3)c2)cc1 | NCI-H1299 | cell growth or viability, CCK-8 | – | 50 µM, 72 h | viability | 156%
O=C(Nc1cccc(-c2cn(Cc3ccc(Cl)cc3)nn2)c1)Nc1ccccc1Br | NCI-H1299 | cell growth or viability, CCK-8 | – | 50 µM, 72 h | viability | 130%
COc1ccc(N=Nc2c(N)nn3c(-c4ccc(C)cc4)cc(-c4ccc(OCc5ccccc5)cc4)nc23)cc1 | Enterobacter cloacae | microbial killing | ATCC23355 | – | MBC | 125 µg/mL (≈ 231 µM)
COc1ccc(NC(=O)NCc2cn(Cc3ccc(Br)cc3)nn2)cc1 | NCI-H1299 | cell growth or viability, CCK-8 | – | 50 µM, 72 h | viability | 91.9%
O=C(Nc1ccc(Cl)cc1)Nc1ccc(-c2cn(Cc3ccc(Cl)cc3)nn2)cc1 | NCI-H1299 | cell growth or viability, CCK-8 | – | 50 µM, 72 h | viability | 88.1%
Nc1nn2c(-c3ccc(Cl)cc3Cl)cc(-c3ccc(OCc4ccccc4)cc3)nc2c1N=Nc1ccc(F)cc1 | Enterobacter cloacae | microbial killing | ATCC23355 | – | MBC | 62.5 µg/mL (≈ 107 µM)
COc1ccc(NC(=O)Nc2cccc(-c3cn(Cc4ccc(Br)cc4)nn3)c2)cc1 | NCI-H1299 | cell growth or viability, CCK-8 | – | 50 µM, 72 h | viability | 151%
O=C(NCc1cn(Cc2ccc(Br)cc2)nn1)Nc1ccc(Cl)cc1 | NCI-H1299 | cell growth or viability, CCK-8 | – | 50 µM, 72 h | viability | 91.5%
CC[C@H]1OC(=O)[C@H](C)[C@@H](O[C@H]2C[C@@](C)(OC)[C@@H](O)[C@H](C)O2)[C@H](C)[C@@H](O[C@@H]2O[C@H](C)C[C@H](N(C)C)[C@H]2O)[C@](C)(O)C[C@@H](C)CN(C)[C@H](C)[C@@H](O)[C@]1(C)O | Serratia marcescens | microbial growth | ATCC8100 | – | MIC | < 98 µg/mL
CN(C)CCNC(=O)c1ccc(-c2nc3ccc4[nH]ncc4c3c3c2CCCCC3)cc1 | 22Rv1 | cell growth or viability | – | 72 h | GI50 | 4.12 µM
Cc1ccc(N=Nc2c(N)nn3c(-c4ccc(Cl)cc4Cl)cc(-c4ccc(OCc5ccccc5)cc4)nc23)cc1 | Enterobacter cloacae | microbial killing | ATCC23355 | – | MBC | 62.5 µg/mL (≈ 108 µM)
